# Measured values taken from the EternaBench riboswitch data.
# Test system: MS2 coat protein
# Assay: apparent Kd, MS2 coat protein; higher = weaker binding; RNA-MaP array; FMN 200 µM where present
# Procedure, shortened: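 Green signal was scaled to red-channel RNA signal and control-cluster median Fmax, and the apparent Kd was taken as the median of filtered per-cluster binding-curve fits. The binding series used SNAP-549-labelled MS2 coat protein from 0.7 or 1.5 nM, doubling to 3 µM, on designs transcribed by stalled E. coli RNA polymerase on Illumina sequencing-chip clusters. Each series ran without and then with constant ligand in 100 mM Tris-HCl pH 7.5, 80 mM KCl, 4 mM MgCl2, BSA, DTT, yeast tRNA and Tween-20.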
# [1] = designed as: OFF switch for flavin mononucleotide, no ligand
# [2] = ligand present: flavin mononucleotide, designed as: OFF switch for flavin mononucleotide
# [3] = designed as: ON switch for flavin mononucleotide, no ligand
# [4] = ligand present: flavin mononucleotide, designed as: ON switch for flavin mononucleotide
Sequence,apparent Kd [1],apparent Kd [2],apparent Kd [3],apparent Kd [4]
AUACAUGAGGAUCACCCAUGUUACUGGGUCUAUAUAGAACGUAGAAGGAUGAUAUUAUAAAUAUCAUAGGAUAUACUAUAUUGU,32.7 nM,32 nM,,
UUGGACGUCGUAGGAUAUGUAGGAUAUUCCUACAUGAGGAUCACCCAUGUUGACCUGGAAGAAGGACAGAAGGACGAUGUCCAU,,,64.2 nM,4.64 nM
CCUUGUAUUGAGGAUAUGCGCCGGCUCGCUGGCGCAGAAGGCGGCACAUGAGGAUCACCCAUGUCAGUUCGCGA,9.34 nM,12 nM,,
GGGUGACUAGGAUAUACAUGAGGAUCACCCAUGUGUACUGGACCUGGGUAGUCUUGGAGUAGAAGGAGUAGCUG,85.3 nM,127 nM,,
UGGUACUAGGGAGGAUAUGGGAAGAUACAUGAGGAUCACCCAUGUUUAAGAAUGCCGAGAGGCAAGUAGAAGGCCCUAGUACCU,,,781 nM,97.5 nM
GCCGCAGGAACAGGAUAUGUGGGCAUAAAAUUAUACCAGGCCCACAUGAGGAUCACCCAUGUGACACAGAAGGGUUCCUAAAUA,,,619 nM,29.8 nM
UCCGCUAUCUAGAAGGAUAUGCGUAUAUAAACAUGAGGAUCACCCAUGUACCGGCGAAAACCGGUGCAGAAGGUUUAGCUAGUGA,,,431 nM,65.7 nM
UGUCUCAGAGGAUAUACAGGUGUAGAUCCUUUAGACCCUUGACAUGAGGAUCACCCAUGUAGAAGGCUGCAGAC,69.4 nM,26.4 nM,,
AAUAGGCGAGGAUAUACAUGAGGAUCACCCAUGUAAGUAAGCCUGGCUGAAACUAAAUGUAGAAGGCGCAAUAA,14.3 nM,43.1 nM,,
CGAGUACAUGAGGAUCACCCAUGUUAUGAAUUGUCAGGAUAUGGGUAUUGGUGACAUGCGCCAGAAGGGACGUCUG,,,232 nM,124 nM
GUACUGUAGUGAGGAUAUACGAGUGCGAUAGCACGGCGAUCCAAUUAUACAUGAGGAUCACCCAUGUAGAAGGCACUUCAGUAC,9.04 nM,41 nM,,
UCUGUUGAAGGAUAUGCGUAAUGAGUUACGGCUCGAGGUCUACAUGAGGAUCACCCAUGUAGAAGGUCAUCAGA,16.4 nM,15.9 nM,,
UUGGACGUCGUUGGAUAUGUAGGAUAUUCCUACAUGAGGAUCACCCAUGUUGACAUGGAAGAAGGACAGAAGGACGAUGUCCAU,,,196 nM,6.05 nM
AUCAGUCCGUAGAAGGGUGACAUGAGGAUCACCCAUGUGCCGUGUGCAUUUAUGCCUCCACGGCCACAGGAUAUACGGAGUCGA,,,89 nM,22.6 nM
ACAAAUCCUGACAUGAGGAUCACCCAUGUUAGAUUGUUAUGUCAGGAUAUUAUCUGGCAACCAGAUGAGAAGGGACGAUUUGUG,,,722 nM,64.7 nM
UCAUCGUGAGGAUAUUAUCGUAAGUGCAGGGUCUGACUUAGUAAGAAGGCACAUGAGGAUCACCCAUGUCCCUC,20.2 nM,28.5 nM,,
AGAUACAACCAGAAGGACAUGAGGAUCACCCAUGUAGGAUAUGGGUUACACGUUCCUGUGAAUUGUAACGACGCUACGUAGAGU,,,178 nM,15 nM
UGUCGGAGCAGAGGAUAUUACAUGAGGAUCACCCAUGUAUGAACCAAUAGCUGGAUACAGCAAUGUAAGAAGGCUGCUCCGACA,9.16 nM,89.2 nM,,
AAUUAAGAUCUAGGAUAUCACGUCGAUUAGACGUGAGAAGGAGAUCAUAACAUGAGGAUCACCCAUGUAUUACAUGAAUUAAUU,,,28 nM,25.9 nM
UGAACUAUGUAGAAGGCCCACAUUAAUAUGUAGGGAGGAUAUACAUGAGGAUCACCCAUGUGAAGAGCAAGAGGGUUUAACAGA,112 nM,143 nM,,
UUGAGGCACCAGAAGGACAUGAGGAUCACCCAUGUAGGAUAUGGGCAAGCCGACGUGCGCAGAUUGCUUAGUUGGGUAUCUUCU,,,43.2 nM,10.4 nM

Sequence,apparent Kd [1],apparent Kd [2],apparent Kd [3],apparent Kd [4]
GACACUAUGUUUGUCAGAUAGAGAGAGGAUAUGGCUCAUGAGACAUGAGGAUCACCCAUGUAUAAUCAGAAGGCUCGAGUAGGA,,,12.5 nM,9.56 nM
AUCUCACAUGAGGAUCACCCAUGUUAGGAUAUUGUUUCUUGAUGAUUACAUCAAGCGAUAAGAAGGGACAGACU,25.6 nM,27.4 nM,,
AUGCUAGUGUGAGGAUAUUAACAUGAGGAUCACCCAUGUUGGAAGAUCAUGACGAUCACGCAUGAUAAGAAGGUACAUUAGCAU,40.8 nM,94.9 nM,,
CUCACGUUAGUAGGAUAUCCGACAUGAGGAUCACCCAUGUCACUACGCCGAUAGGGAAGGUGUAAGGAGAAGGGCUGAUAAAUA,,,124 nM,92.9 nM
AAGUCUGGACGAGGAUAUCAGCUGUAUCUGGCGUCAACAUGAGGAUCACCCAUGUUGCUAUAGGGUGAGAAGGCGUUUGGGCAA,,,84.9 nM,19.9 nM
UGGUACUAGGGAGGAUAUGGGAAGAUACAUGAGGAUCACCCAUGUUUAAGAGUGCCGAGAGGCAACUAGAAGGCCCUAGUACCU,,,1030 nM,83 nM
AAAUUUAACGAAGGAUAUACUAACAUGAGGAUCACCCAUGUGUGCUUUGUGUUGCUGAAAUUCGGGUAGAAGGUCGUAUACAUA,82.8 nM,118 nM,,
CCGACUUACUAGGAUAUCAGAGUCGAAAGACUCUGAGAAGGAGUAACAUGAGGAUCACCCAUGUGUCCUAUCGG,23.3 nM,77.7 nM,,
CACUGCAAUGUAGGAUAUCGACUGGAAUACAGUCGAGAAGGACAUGAGGAUCACCCAUGUAAUCCUAAUAAUAAAUAAGCAGUG,12.4 nM,18.4 nM,,
GGAUAGGACAGAGGAUAUACGUGCUAGAGAUACUAGCAAAAUUUCCUCACAUGAGGAUCACCCAUGUAGAAGGCAGUCCUAUCG,4.95 nM,7.33 nM,,
UUGUUAUAUGUAGGAUAUGCAUAUUGUUAUUAUGCAGAAGGACAUGAGGAUCACCCAUGUAUAUUAUUAUUAUAUAUUAUAUAU,32 nM,64.7 nM,,
UGCCGUUUAGGAUAUACAUGAGGAUCACCCAUGUGACAAACAUAUUUUACAAAACCAUGUAGAAGGAAACGGCA,97.4 nM,468 nM,,
CAGUACUGAGGAUAUACAUGAGGAUCACCCAUGUGGUUAAGCUAGGAAACUAGCAAAUGUAGAAGGCAGUACUG,240 nM,85.1 nM,,
UUAUUAUAUGUAGGAUAUGCAUAUUAUUAUUAUGCAGAAGGACAUGAGGAUCACCCAUGUAUGUUAUUAUUAUAUAUUAUAUAU,26.1 nM,34.7 nM,,
AACAGUACAGGAUAUACAUGAGGAUCACCCAUGUGAUAAUUAAGUGGCGUACCACAAAGUAGAAGGGUACUGGA,37.9 nM,153 nM,,
GUGGGAAUCACAGGAUAUACAUGCGCCGCUUCGUUCUACAUGAGGAUCACCCAUGUGUGGUCCGUGUAGAAGGGUGUUUGUUAC,,,31 nM,10.8 nM
AUGGUACAUGAGGAUCACCCAUGUCAGGAUAUCGGCUUUAACGUGAAAAGAGUGUUAGCGAGAAGGGACUGCUC,23.6 nM,28.7 nM,,
AGCAAGUCAGGAUAUGCGAAGUCAGGACACACACUGACGAAGCAGAAGGGACAUGAGGAUCACCCAUGUAAGCA,29.1 nM,42.9 nM,,
AGUAGAUCAGGAUAUACAUGAAAGAUCAAAAUGUCACUACUACAUGAGGAUCACCCAUGUAGAAGGGAUCUACA,52.9 nM,36.7 nM,,
AAAGUCGGAAGAUAAUAAUGAAUACAUGAGGAUCACCCAUGUAAGGAUAUGCAGUGGAAUACACUGCAGAAGGUACAAACCGAC,14.7 nM,19.8 nM,,
AUAGCAACAUGAGGAUCACCCAUGUAGGAUAUCGCUAUUGUAAUCAUGAAACAUGAUUACAAUAGCGAGAAGGACAUAUGCUAU,6.51 nM,9.75 nM,,
